Measured values as given in ChEMBL document CHEMBL1629438, “Selective peroxisome proliferator-activated receptor δ isosteric selenium agonists as potent anti-atherogenic agents in vivo” (Bioorg Med Chem Lett, 2010).

Legend:
Type in all cases: functional, cell-based
[1] = biological target: T1, Peroxisome proliferator-activated receptor delta (Homo sapiens, UniProt Q03181); test: Agonist activity at human PPAR-delta expressed in african green monkey CV-1 cells after 24 hrs by luciferase reporter gene assay
T1 sequence (Q03181 whole entry): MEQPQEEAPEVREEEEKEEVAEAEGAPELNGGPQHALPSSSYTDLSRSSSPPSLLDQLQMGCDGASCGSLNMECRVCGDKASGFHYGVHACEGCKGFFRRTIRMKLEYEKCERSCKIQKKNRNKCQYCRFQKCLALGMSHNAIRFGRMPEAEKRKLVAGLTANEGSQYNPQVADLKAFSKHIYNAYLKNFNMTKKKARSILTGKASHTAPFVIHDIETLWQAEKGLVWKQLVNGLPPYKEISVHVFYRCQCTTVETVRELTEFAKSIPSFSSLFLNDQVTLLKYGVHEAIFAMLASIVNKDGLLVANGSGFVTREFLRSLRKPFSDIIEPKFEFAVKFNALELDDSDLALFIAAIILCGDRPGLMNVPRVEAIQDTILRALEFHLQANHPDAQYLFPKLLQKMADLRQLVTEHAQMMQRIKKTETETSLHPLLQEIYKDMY
Method in brief: (§1)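 Cell-based co-transfection reporter assay, with EC50 values derived for each PPAR subtype.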

[2] = biological target: T2, Peroxisome proliferator-activated receptor alpha (Homo sapiens, UniProt Q07869); test: Agonist activity at human PPAR-alpha expressed in african green monkey CV-1 cells after 24 hrs by luciferase reporter gene assay; method in brief: as §1
T2 sequence (Q07869 whole entry): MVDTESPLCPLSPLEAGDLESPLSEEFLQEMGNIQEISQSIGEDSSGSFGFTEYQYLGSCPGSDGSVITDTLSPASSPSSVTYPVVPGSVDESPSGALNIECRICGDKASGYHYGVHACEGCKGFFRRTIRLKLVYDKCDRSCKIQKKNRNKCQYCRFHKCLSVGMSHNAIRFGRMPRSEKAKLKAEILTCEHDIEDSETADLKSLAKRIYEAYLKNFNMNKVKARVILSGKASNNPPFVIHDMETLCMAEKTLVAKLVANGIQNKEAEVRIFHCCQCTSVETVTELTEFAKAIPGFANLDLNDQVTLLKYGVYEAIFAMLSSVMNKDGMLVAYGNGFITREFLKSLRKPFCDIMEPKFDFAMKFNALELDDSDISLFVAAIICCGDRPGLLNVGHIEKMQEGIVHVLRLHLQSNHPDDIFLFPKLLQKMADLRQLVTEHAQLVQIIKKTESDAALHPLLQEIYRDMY

[3] = biological target: T3, Peroxisome proliferator-activated receptor gamma (Homo sapiens, UniProt P37231); test: Agonist activity at human PPAR-gamma expressed in african green monkey CV-1 cells after 24 hrs by luciferase reporter gene assay
T3 sequence (P37231 whole entry): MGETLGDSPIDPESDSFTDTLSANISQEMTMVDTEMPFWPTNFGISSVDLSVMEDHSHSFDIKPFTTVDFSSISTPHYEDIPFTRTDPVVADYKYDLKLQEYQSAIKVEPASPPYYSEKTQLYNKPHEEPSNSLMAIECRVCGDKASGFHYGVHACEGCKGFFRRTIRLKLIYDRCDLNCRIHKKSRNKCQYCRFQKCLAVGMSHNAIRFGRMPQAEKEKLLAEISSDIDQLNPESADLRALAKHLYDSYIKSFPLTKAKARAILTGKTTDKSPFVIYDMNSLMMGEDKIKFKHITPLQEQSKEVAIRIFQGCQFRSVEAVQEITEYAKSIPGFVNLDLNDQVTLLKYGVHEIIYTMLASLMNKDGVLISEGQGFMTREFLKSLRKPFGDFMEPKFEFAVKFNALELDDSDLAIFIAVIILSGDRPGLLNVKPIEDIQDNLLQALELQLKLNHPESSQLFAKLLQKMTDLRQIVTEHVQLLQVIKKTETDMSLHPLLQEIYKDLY

| SMILES | EC50 [1] [nM] | EC50 [2] [nM] | EC50 [3] [nM] |
| --- | --- | --- | --- |
| CCC(Oc1ccc([Se]Cc2sc(-c3ccc(C(F)(F)F)cc3)nc2C)cc1C)C(=O)O (configuration not stated) | 6.2 | 83.1 | > 1000 |
| Cc1cc([Se]Cc2sc(-c3ccc(C(F)(F)F)cc3)nc2C)ccc1OC(C)C(=O)O (configuration not stated) | 11 | 120 | > 1000 |
| Cc1cc([Se]Cc2sc(-c3ccc(C(F)(F)F)c(F)c3)nc2C)ccc1OCC(=O)O | 1 | 350 | > 1000 |
| Cc1cc([Se]Cc2sc(-c3ccc(C(F)(F)F)c(F)c3)nc2C)ccc1OC(C)C(=O)O (configuration not stated) | 8.5 | 39.4 | > 1000 |
